One block for each molecule: values may come before it. The source made the active and inactive calls. The calls are words filed in the database; no cut-off is given here.
Key:
[1] = molecular target: T1, Beta-galactoside alpha-2,6-sialyltransferase 1 (Rattus norvegicus) (UniProt P13721); assay: (§1) Kinetic parameter of sialylation by alpha-2,6-sialyltransferase
T1 sequence (whole entry): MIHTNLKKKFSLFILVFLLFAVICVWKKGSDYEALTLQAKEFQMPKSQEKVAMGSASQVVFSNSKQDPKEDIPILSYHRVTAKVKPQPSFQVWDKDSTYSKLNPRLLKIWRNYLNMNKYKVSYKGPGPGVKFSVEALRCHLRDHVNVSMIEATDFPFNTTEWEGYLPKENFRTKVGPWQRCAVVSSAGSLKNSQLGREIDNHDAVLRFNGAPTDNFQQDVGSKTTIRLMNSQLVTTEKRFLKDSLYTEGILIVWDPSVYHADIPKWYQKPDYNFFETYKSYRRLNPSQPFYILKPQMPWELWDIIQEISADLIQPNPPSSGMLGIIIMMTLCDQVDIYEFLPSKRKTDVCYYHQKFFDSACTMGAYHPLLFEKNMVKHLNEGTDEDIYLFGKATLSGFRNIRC
How it was run: (§2)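 Rat liver recombinant α-2,6-sialyltransferase transferring CMP-[14C]-Neu5Ac to LacNAc-based acceptors. Apparent kinetic parameters (Km, Vmax) were determined by previously reported assays. Vmax is expressed relative to unmodified LacNAc, which is set at 1.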

[2] = tested on: Alpha-(1,3)-fucosyltransferase 6 (Homo sapiens); assay: Kinetic parameter of […] of compound by fucosyltransferase 6 alpha 1,3; Not active
[3] = tested on: Alpha-(1,3)-fucosyltransferase 6 (Homo sapiens); assay: Kinetic parameter of […] by fucosyltransferase 6 alpha 1,3
[4] = substrate: CO[C@@H]1O[C@@H](CN)[C@@H](O[C@@H]2O[C@@H](CO)[C@H](O)[C@H](O)[C@@H]2O)[C@H](O)[C@@H]1NC(C)=O; assay: as §1; settings: Rattus norvegicus; how it was run: as §2
[5] = substrate: CO[C@@H]1O[C@@H](COS(C)(=O)=O)[C@@H](O[C@@H]2O[C@@H](CO)[C@H](O)[C@H](O)[C@@H]2O)[C@H](O)[C@@H]1NC(C)=O; assay: as §1; settings: Rattus norvegicus; how it was run: as §2
[6] = substrate: COC[C@@H]1O[C@@H](OC)[C@@H](NC(C)=O)[C@@H](O)[C@@H]1O[C@@H]1O[C@@H](CO)[C@H](O)[C@H](O)[C@@H]1OC; assay: as §1; settings: Rattus norvegicus; how it was run: as §2
[7] = substrate: CO[C@@H]1O[C@@H](CO)[C@@H](O[C@@H]2O[C@@H](CO)[C@H](O)[C@H](O)[C@@H]2O)[C@H](O)[C@@H]1NC(C)=O; assay: as §1; settings: Rattus norvegicus; how it was run: as §2
[8] = substrate: CO[C@@H]1O[C@@H](CNC(C)=O)[C@@H](O[C@@H]2O[C@@H](CO)[C@H](O)[C@H](O)[C@@H]2O)[C@H](O)[C@@H]1NC(C)=O; assay: as §1; settings: Rattus norvegicus; how it was run: as §2
[9] = substrate: COC[C@@H]1O[C@@H](OC)[C@@H](NC(C)=O)[C@@H](O)[C@@H]1O[C@@H]1O[C@@H](CO)[C@H](O)[C@H](O)[C@@H]1O; assay: as §1; settings: Rattus norvegicus; how it was run: as §2
[10] = substrate: CO[C@@H]1O[C@@H](CO)[C@@H](O[C@@H]2O[C@@H](CO)[C@H](O)[C@H](O)[C@@H]2OC)[C@H](O)[C@@H]1NC(C)=O; assay: as §1; settings: Rattus norvegicus; how it was run: as §2
[11] = substrate: CO[C@@H]1O[C@@H](CNS(C)(=O)=O)[C@@H](O[C@@H]2O[C@@H](CO)[C@H](O)[C@H](O)[C@@H]2O)[C@H](O)[C@@H]1NC(C)=O; assay: as §1; settings: Rattus norvegicus; how it was run: as §2
[12] = substrate: CO[C@@H]1O[C@@H](CNC=O)[C@@H](O[C@@H]2O[C@@H](CO)[C@H](O)[C@H](O)[C@@H]2OC)[C@H](O)[C@@H]1NC(C)=O; assay: as §1; settings: Rattus norvegicus; how it was run: as §2
[13] = substrate: CO[C@@H]1O[C@@H](C(N)=O)[C@@H](O[C@@H]2O[C@@H](CO)[C@H](O)[C@H](O)[C@@H]2O)[C@H](O)[C@@H]1NC(C)=O; assay: as §1; settings: Rattus norvegicus; how it was run: as §2
[14] = substrate: CO[C@@H]1O[C@@H](CNC=O)[C@@H](O[C@@H]2O[C@@H](CO)[C@H](O)[C@H](O)[C@@H]2O)[C@H](O)[C@@H]1NC(C)=O; assay: as §1; settings: Rattus norvegicus; how it was run: as §2
[15] = substrate: CNC(=O)[C@@H]1O[C@@H](OC)[C@@H](NC(C)=O)[C@@H](O)[C@@H]1O[C@@H]1O[C@@H](CO)[C@H](O)[C@H](O)C1O; assay: as §1; settings: Rattus norvegicus; how it was run: as §2
[16] = substrate: CO[C@@H]1O[C@@H](CN)[C@@H](O[C@@H]2O[C@@H](CO)[C@H](O)[C@H](O)[C@@H]2O)[C@H](O)[C@@H]1NC(C)=O; assay: (§3) Apparent kinetic parameter of sialylation by alpha-2,6-sialyltransferase; settings: Rattus norvegicus; how it was run: as §2
[17] = substrate: CO[C@@H]1O[C@@H](COS(C)(=O)=O)[C@@H](O[C@@H]2O[C@@H](CO)[C@H](O)[C@H](O)[C@@H]2O)[C@H](O)[C@@H]1NC(C)=O; assay: as §3; settings: Rattus norvegicus; how it was run: as §2
[18] = substrate: COC[C@@H]1O[C@@H](OC)[C@@H](NC(C)=O)[C@@H](O)[C@@H]1O[C@@H]1O[C@@H](CO)[C@H](O)[C@H](O)[C@@H]1OC; assay: as §3; settings: Rattus norvegicus; how it was run: as §2
[19] = substrate: CO[C@@H]1O[C@@H](CO)[C@@H](O[C@@H]2O[C@@H](CO)[C@H](O)[C@H](O)[C@@H]2O)[C@H](O)[C@@H]1NC(C)=O; assay: as §3; settings: Rattus norvegicus; how it was run: as §2
[20] = substrate: CO[C@@H]1O[C@@H](CNC(C)=O)[C@@H](O[C@@H]2O[C@@H](CO)[C@H](O)[C@H](O)[C@@H]2O)[C@H](O)[C@@H]1NC(C)=O; assay: as §3; settings: Rattus norvegicus; how it was run: as §2
[21] = substrate: COC[C@@H]1O[C@@H](OC)[C@@H](NC(C)=O)[C@@H](O)[C@@H]1O[C@@H]1O[C@@H](CO)[C@H](O)[C@H](O)[C@@H]1O; assay: as §3; settings: Rattus norvegicus; how it was run: as §2
[22] = substrate: CO[C@@H]1O[C@@H](CO)[C@@H](O[C@@H]2O[C@@H](CO)[C@H](O)[C@H](O)[C@@H]2OC)[C@H](O)[C@@H]1NC(C)=O; assay: as §3; settings: Rattus norvegicus; how it was run: as §2
[23] = substrate: CO[C@@H]1O[C@@H](CNS(C)(=O)=O)[C@@H](O[C@@H]2O[C@@H](CO)[C@H](O)[C@H](O)[C@@H]2O)[C@H](O)[C@@H]1NC(C)=O; assay: as §3; settings: Rattus norvegicus; how it was run: as §2
[24] = substrate: CO[C@@H]1O[C@@H](CNC=O)[C@@H](O[C@@H]2O[C@@H](CO)[C@H](O)[C@H](O)[C@@H]2OC)[C@H](O)[C@@H]1NC(C)=O; assay: as §3; settings: Rattus norvegicus; how it was run: as §2
[25] = substrate: CO[C@@H]1O[C@@H](C(N)=O)[C@@H](O[C@@H]2O[C@@H](CO)[C@H](O)[C@H](O)[C@@H]2O)[C@H](O)[C@@H]1NC(C)=O; assay: as §3; settings: Rattus norvegicus; how it was run: as §2
[26] = substrate: CO[C@@H]1O[C@@H](CNC=O)[C@@H](O[C@@H]2O[C@@H](CO)[C@H](O)[C@H](O)[C@@H]2O)[C@H](O)[C@@H]1NC(C)=O; assay: as §3; settings: Rattus norvegicus; how it was run: as §2
[27] = substrate: CNC(=O)[C@@H]1O[C@@H](OC)[C@@H](NC(C)=O)[C@@H](O)[C@@H]1O[C@@H]1O[C@@H](CO)[C@H](O)[C@H](O)C1O; assay: as §3; settings: Rattus norvegicus; how it was run: as §2

Molecule: CO[C@@H]1O[C@@H](CO)[C@@H](O[C@@H]2O[C@@H](CO)[C@H](O)[C@H](O)[C@@H]2OC)[C@H](O)[C@@H]1NC(C)=O
Vmax / Km [3]: 3.1
Vmax / Km [1]: 0.2

Molecule: CO[C@@H]1O[C@@H](CN)[C@@H](O[C@@H]2O[C@@H](CO)[C@H](O)[C@H](O)[C@@H]2O)[C@H](O)[C@@H]1NC(C)=O
Vmax / Km [3]: 1.5
Vmax / Km [1]: 0.08

Molecule: CO[C@@H]1O[C@@H](CNC=O)[C@@H](O[C@@H]2O[C@@H](CO)[C@H](O)[C@H](O)[C@@H]2O)[C@H](O)[C@@H]1NC(C)=O
Vmax / Km [3]: 7.3
Vmax / Km [1]: 1.5

Molecule: COC[C@@H]1O[C@@H](OC)[C@@H](NC(C)=O)[C@@H](O)[C@@H]1O[C@@H]1O[C@@H](CO)[C@H](O)[C@H](O)[C@@H]1O
Vmax / Km [3]: 4.5
Vmax / Km [1]: 0.2

Molecule: COC[C@@H]1O[C@@H](OC)[C@@H](NC(C)=O)[C@@H](O)[C@@H]1O[C@@H]1O[C@@H](CO)[C@H](O)[C@H](O)[C@@H]1OC
Vmax / Km [3]: 6.7
Vmax / Km [1]: 0.04

Molecule: CO[C@@H]1O[C@@H](CNS(C)(=O)=O)[C@@H](O[C@@H]2O[C@@H](CO)[C@H](O)[C@H](O)[C@@H]2O)[C@H](O)[C@@H]1NC(C)=O
Vmax / Km [3]: 8.7
Vmax / Km [1]: 0.9

B1: Beta-galactoside alpha-2,6-sialyltransferase 1 (Rattus norvegicus), P13721 (protein)
chain: MIHTNLKKKFSLFILVFLLFAVICVWKKGSDYEALTLQAKEFQMPKSQEKVAMGSASQVVFSNSKQDPKEDIPILSYHRVTAKVKPQPSFQVWDKDSTYSKLNPRLLKIWRNYLNMNKYKVSYKGPGPGVKFSVEALRCHLRDHVNVSMIEATDFPFNTTEWEGYLPKENFRTKVGPWQRCAVVSSAGSLKNSQLGREIDNHDAVLRFNGAPTDNFQQDVGSKTTIRLMNSQLVTTEKRFLKDSLYTEGILIVWDPSVYHADIPKWYQKPDYNFFETYKSYRRLNPSQPFYILKPQMPWELWDIIQEISADLIQPNPPSSGMLGIIIMMTLCDQVDIYEFLPSKRKTDVCYYHQKFFDSACTMGAYHPLLFEKNMVKHLNEGTDEDIYLFGKATLSGFRNIRC
Vmax [4]: 0.5
Vmax [5]: 0.9
Vmax [6]: 0.5
Vmax [7]: 1
Vmax [8]: 0.6
Vmax [9]: 0.8
Vmax [10]: 0.8
Vmax [11]: 0.7
Vmax [12]: 1
Vmax [13]: < 0.2
Vmax [14]: 1.6
Vmax [15]: 0.2
Km [16]: 5800 µM
Km [17]: 700 µM
Km [18]: 11200 µM
Km [19]: 1700 µM
Km [20]: 1400 µM
Km [21]: 4300 µM
Km [22]: 4100 µM
Km [23]: 800 µM
Km [24]: 3100 µM
Km [25]: > 10000 µM
Km [26]: 1100 µM
Km [27]: 2400 µM

Next, values leading:

Vmax / Km [1]: 0.6
Molecule: CO[C@@H]1O[C@@H](CO)[C@@H](O[C@@H]2O[C@@H](CO)[C@H](O)[C@H](O)[C@@H]2O)[C@H](O)[C@@H]1NC(C)=O

Vmax / Km [1]: 0.02
Vmax / Km [2]: inactive
Molecule: CO[C@@H]1O[C@@H](C(N)=O)[C@@H](O[C@@H]2O[C@@H](CO)[C@H](O)[C@H](O)[C@@H]2O)[C@H](O)[C@@H]1NC(C)=O

Vmax / Km [3]: 6.8
Vmax / Km [1]: 0.4
Molecule: CO[C@@H]1O[C@@H](CNC(C)=O)[C@@H](O[C@@H]2O[C@@H](CO)[C@H](O)[C@H](O)[C@@H]2O)[C@H](O)[C@@H]1NC(C)=O

Vmax / Km [3]: 9.3
Vmax / Km [1]: 0.3
Molecule: CO[C@@H]1O[C@@H](CNC=O)[C@@H](O[C@@H]2O[C@@H](CO)[C@H](O)[C@H](O)[C@@H]2OC)[C@H](O)[C@@H]1NC(C)=O

Vmax / Km [3]: 1.2
Vmax / Km [1]: 0.2
Molecule: COC(=O)[C@@H]1O[C@@H](OC)[C@@H](NC(C)=O)[C@@H](O)[C@@H]1O[C@@H]1O[C@@H](CO)[C@H](O)[C@H](O)[C@@H]1O

Vmax / Km [3]: 0.4
Vmax / Km [1]: 0.08
Molecule: CNC(=O)[C@@H]1O[C@@H](OC)[C@@H](NC(C)=O)[C@@H](O)[C@@H]1O[C@@H]1O[C@@H](CO)[C@H](O)[C@H](O)C1O (some centres undefined)

Vmax / Km [3]: 3.6
Vmax / Km [1]: 1.3
Molecule: CO[C@@H]1O[C@@H](COS(C)(=O)=O)[C@@H](O[C@@H]2O[C@@H](CO)[C@H](O)[C@H](O)[C@@H]2O)[C@H](O)[C@@H]1NC(C)=O
